Measured values as given in ChEMBL document CHEMBL3232904, “Discovery of novel quinoline carboxylic acid series as DGAT1 inhibitors” (Bioorg Med Chem Lett, 2014).
pIC50: −log10 of the molar value. ≈ marks a conversion by molar mass, not a printed value.

What was measured:
[1] = target: T1, Diacylglycerol O-acyltransferase 1 (Mus musculus, UniProt Q9Z2A7); experiment: Inhibition of mouse DGAT1
T1 sequence (Q9Z2A7 whole entry): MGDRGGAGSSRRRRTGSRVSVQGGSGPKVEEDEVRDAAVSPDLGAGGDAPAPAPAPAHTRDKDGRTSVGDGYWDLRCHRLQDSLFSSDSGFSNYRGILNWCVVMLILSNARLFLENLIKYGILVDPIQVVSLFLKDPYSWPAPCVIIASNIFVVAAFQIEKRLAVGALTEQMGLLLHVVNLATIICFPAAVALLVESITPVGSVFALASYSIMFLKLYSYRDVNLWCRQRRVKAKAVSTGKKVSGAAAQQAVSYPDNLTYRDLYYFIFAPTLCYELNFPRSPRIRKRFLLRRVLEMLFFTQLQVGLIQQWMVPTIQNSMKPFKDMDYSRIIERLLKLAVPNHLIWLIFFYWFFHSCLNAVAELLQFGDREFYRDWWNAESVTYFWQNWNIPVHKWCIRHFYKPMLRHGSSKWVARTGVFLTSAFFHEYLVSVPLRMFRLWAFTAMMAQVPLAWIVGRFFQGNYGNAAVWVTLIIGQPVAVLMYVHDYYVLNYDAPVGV
Method in brief: (§1)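 IC50 values are the average of at least two independent determinations.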

[2] = Oral bioavailability in rat at 10 mg/kg; type: ADME, organism-based; conditions: in vivo
Mus musculus [3] = experiment: Reduction of postprandial plasma triglyceride level in C57BL/6J mouse at 10 mg/kg, po administered 15 mins prior to corn oil bolus challenge measured after 2 hrs relative to vehicle-treated control; type: functional; parameters: scale not given: the % may be the effect or the level left
Method in brief: (§2)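 Vehicle is 20% hydroxypropyl-β-cyclodextrin; compound or vehicle is given 15 min before time 0. Mice receive a 0.25 mL corn oil bolus at time 0. Terminal blood is taken by heart puncture at 120 min. Plasma TG is measured by an enzymatic colorimetric kit with absorbance read at 600 nm. Values are the mean ± SEM from eight studies, as % reduction versus vehicle.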

[4] = Permeability across human Caco2 cells; type: ADME, cell-based; conditions: Caco-2, read-out: permeability
[5] = Half life in rat at 10 mg/kg, po; type: ADME, organism-based; parameters: dose 10 mg/kg, route oral; conditions: in vivo
[6] = Plasma protein binding in rat; type: ADME, cell-free; conditions: read-out: PPB (converted)
[7] = Clearance in rat hepatocytes assessed per million cells; type: ADME, cell-based, Hepatocyte; conditions: read-out: CLH
[8] = Solubility of the compound; type: physicochemical
[9] = Drug degradation in human plasma at 25 degC after 12 hrs; type: ADME, cell-free; conditions: read-out: Drug degradation
[10] = AUC in rat at 10 mg/kg, po; type: ADME, organism-based; parameters: dose 10 mg/kg, route oral; conditions: plasma
[11] = Clearance in human hepatocytes assessed per million cells; type: ADME, cell-based, Hepatocyte; conditions: read-out: CLH
[12] = target: T2, Diacylglycerol O-acyltransferase 1 (Homo sapiens, UniProt O75907); experiment: Inhibition of human DGAT1
T2 sequence (O75907 whole entry): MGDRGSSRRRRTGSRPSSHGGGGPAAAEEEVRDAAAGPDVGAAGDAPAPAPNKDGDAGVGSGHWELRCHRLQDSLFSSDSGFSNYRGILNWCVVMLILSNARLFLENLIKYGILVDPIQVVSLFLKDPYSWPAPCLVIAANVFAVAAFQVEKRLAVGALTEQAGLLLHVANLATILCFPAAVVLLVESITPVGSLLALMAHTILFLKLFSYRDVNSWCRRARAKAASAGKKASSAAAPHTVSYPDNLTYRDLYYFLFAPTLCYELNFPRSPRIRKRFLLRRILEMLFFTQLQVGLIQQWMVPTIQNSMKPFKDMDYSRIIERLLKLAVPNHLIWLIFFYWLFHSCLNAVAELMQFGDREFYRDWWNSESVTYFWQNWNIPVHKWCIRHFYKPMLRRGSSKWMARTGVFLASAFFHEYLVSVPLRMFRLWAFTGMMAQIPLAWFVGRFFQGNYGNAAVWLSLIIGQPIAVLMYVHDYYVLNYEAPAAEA

[13] = Metabolic stability in human plasma assessed as compound recovery at 25 degC after 6 days; type: ADME, cell-free; conditions: read-out: Drug recovery
CYP1A1 = target: T3, CYP1A1 (Homo sapiens, UniProt P04798); experiment: Induction of CYP1A1 (unknown origin) at 30 uM; type: ADME; conditions: read-out: FC
T3 sequence (P04798 whole entry): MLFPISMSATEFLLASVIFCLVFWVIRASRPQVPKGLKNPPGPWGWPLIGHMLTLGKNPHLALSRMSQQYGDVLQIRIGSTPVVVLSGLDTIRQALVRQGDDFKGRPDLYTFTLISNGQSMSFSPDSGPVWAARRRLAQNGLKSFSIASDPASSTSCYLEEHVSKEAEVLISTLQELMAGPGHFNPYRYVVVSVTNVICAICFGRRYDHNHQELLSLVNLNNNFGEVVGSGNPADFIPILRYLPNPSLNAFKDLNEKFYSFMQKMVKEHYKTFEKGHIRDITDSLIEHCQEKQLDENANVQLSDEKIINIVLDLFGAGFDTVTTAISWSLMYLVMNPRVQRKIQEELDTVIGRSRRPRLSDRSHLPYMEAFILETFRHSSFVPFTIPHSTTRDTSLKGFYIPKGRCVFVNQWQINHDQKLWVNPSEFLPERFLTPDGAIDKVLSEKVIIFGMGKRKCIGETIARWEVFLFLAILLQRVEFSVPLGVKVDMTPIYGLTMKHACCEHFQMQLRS

[14] = target: T4, Diacylglycerol O-acyltransferase 2 (Homo sapiens, UniProt Q96PD7); experiment: Inhibition of human DGAT2
T4 sequence (Q96PD7 whole entry): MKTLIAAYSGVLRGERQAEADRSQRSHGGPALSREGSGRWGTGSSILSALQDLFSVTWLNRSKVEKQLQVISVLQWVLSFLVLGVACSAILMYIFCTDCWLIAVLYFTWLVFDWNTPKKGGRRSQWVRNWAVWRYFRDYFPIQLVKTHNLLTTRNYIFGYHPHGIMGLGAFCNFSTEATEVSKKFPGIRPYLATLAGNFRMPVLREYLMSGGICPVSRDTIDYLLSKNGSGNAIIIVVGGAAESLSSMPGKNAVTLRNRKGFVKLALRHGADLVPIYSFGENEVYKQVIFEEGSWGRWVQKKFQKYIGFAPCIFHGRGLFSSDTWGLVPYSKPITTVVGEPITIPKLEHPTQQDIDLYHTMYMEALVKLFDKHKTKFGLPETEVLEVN

[15] = target: T5, Sterol O-acyltransferase 2 (Homo sapiens, UniProt O75908); experiment: Inhibition of human ACAT2; method in brief: as §1
T5 sequence (O75908 whole entry): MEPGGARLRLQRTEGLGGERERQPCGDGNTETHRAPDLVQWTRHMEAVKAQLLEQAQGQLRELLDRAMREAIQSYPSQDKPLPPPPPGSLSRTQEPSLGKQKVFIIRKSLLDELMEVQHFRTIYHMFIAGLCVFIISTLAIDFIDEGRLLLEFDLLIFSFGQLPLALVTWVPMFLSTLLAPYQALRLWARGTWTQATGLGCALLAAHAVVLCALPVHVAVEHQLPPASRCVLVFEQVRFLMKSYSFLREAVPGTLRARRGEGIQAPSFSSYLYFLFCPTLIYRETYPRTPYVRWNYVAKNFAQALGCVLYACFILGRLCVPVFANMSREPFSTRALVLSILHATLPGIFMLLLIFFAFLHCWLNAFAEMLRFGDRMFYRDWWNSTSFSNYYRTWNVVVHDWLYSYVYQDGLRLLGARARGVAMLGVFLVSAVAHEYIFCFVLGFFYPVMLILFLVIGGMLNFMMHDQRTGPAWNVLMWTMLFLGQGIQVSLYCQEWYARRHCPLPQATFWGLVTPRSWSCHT

Mus musculus [16] = experiment: Reduction of postprandial plasma triglyceride level in C57BL/6J mouse at 3 mg/kg, po administered 15 mins prior to corn oil bolus challenge measured after 2 hrs relative to vehicle-treated control; type: functional; parameters: scale not given: the % may be the effect or the level left; method in brief: as §2
[17] = Solubility of the compound at pH 7; type: physicochemical; conditions: buffer
Plasma [18] = experiment: Metabolic stability in human plasma at 25 degC; type: ADME, cell-free
Plasma [19] = experiment: Metabolic stability in mouse plasma at 25 degC; type: ADME, cell-free
Plasma [20] = experiment: Metabolic stability in rat plasma at 25 degC; type: ADME, cell-free
[21] = target: T6, Sterol O-acyltransferase 1 (Homo sapiens, UniProt P35610); experiment: Inhibition of human ACAT1; method in brief: as §1
T6 sequence (P35610 whole entry): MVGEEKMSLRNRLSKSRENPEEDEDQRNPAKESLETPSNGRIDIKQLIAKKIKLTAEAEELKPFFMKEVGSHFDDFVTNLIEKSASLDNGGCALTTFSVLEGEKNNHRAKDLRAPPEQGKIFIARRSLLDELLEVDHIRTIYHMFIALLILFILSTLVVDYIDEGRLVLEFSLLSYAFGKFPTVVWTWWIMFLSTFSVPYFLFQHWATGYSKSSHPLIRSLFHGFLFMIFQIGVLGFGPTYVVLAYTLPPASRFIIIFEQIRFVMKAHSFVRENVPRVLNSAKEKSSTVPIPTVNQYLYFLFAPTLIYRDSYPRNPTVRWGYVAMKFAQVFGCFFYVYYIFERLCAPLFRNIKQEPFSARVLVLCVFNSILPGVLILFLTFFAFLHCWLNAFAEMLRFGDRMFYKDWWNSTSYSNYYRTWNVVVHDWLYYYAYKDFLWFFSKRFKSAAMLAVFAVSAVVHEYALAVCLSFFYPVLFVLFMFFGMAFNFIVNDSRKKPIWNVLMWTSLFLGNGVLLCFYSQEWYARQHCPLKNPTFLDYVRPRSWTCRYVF

Structure (SMILES) | pIC50 [1] | AUC [10] [µM·h] | pIC50 [12] | Activity (Mus musculus [3]) [%] | other results
O=C(O)C[C@H]1CC[C@H](c2ccc(-c3ccc4oc(Nc5ccccc5)nc4c3)cc2)CC1 | 5.42 |  |  |  | 
O=C(O)C[C@H]1CC[C@H](c2ccc(-c3ccc4c(c3)CCN4C(=O)Nc3ccccc3)cc2)CC1 | 7.16 | 17 |  | -13 | bioavailability [2]: > 90%; Papp [4]: 17 ×10⁻⁶ cm/s; half-life [5]: 3 h; fraction unbound [6]: 0.002; hepatocyte CLint [7]: 13 µL/min/1e6 cells; solubility [8]: 50 µM (≈ 22.7 µg/mL); metabolised at 12 h [9]: 20%; hepatocyte CLint [11]: 3 µL/min/1e6 cells
O=C(O)C[C@H]1CC[C@H](c2ccc(-c3ccc4c(c3)NCCN4C(=O)Nc3ccccc3)cc2)CC1 | 5.32 |  |  |  | 
O=C(O)C[C@H]1CC[C@H](c2ccc(-c3ccc4c(c3)C(=O)CCN4C(=O)Nc3ccccc3)cc2)CC1 | 5.78 |  | < 5.00 |  | 
O=C(O)C[C@H]1CC[C@H](c2ccc(-c3ccc4c(c3)CCCN4C(=O)Nc3ccccc3)cc2)CC1 | 7.08 | 79 |  | -15 | 
O=C(O)C[C@H]1CC[C@H](c2ccc(-c3ccc4c(c3)OCCN4C(=O)Nc3ccccc3)cc2)CC1 | 7.40 | 58 | 7.19 | -52 | remaining at 144 h [13]: 80%; fold induction at 30 µM (CYP1A1): 10; Papp [4]: 44.8 ×10⁻⁶ cm/s; half-life [5]: 4 h; fraction unbound [6]: 0.002; pIC50 [14]: < 5.00; pIC50 [15]: 5.01; hepatocyte CLint [7]: 9 µL/min/1e6 cells; solubility [8]: 100 µM (≈ 47.1 µg/mL); hepatocyte CLint [11]: 11 µL/min/1e6 cells
Cc1cc(C(=O)NCCCCCc2ccccc2)c2ccc(-c3ccc([C@H]4CC[C@H](CC(=O)O)CC4)cc3)cc2n1 | 8.85 | 10 |  |  | Activity (Mus musculus [16]): -58%
Cc1cc(C(=O)Nc2ccccc2)c2ccc(-c3ccc(OCC(C)(C)C(=O)O)[n+]([O-])c3)cc2n1 | 7.64 |  | 6.91 |  | pIC50 [15]: 4.88; Activity (Mus musculus [16]): -40%
CC(C)c1cccc(NC(=O)c2ccnc3cc(-c4ccc([C@H]5CC[C@H](CC(=O)O)CC5)cc4)ccc23)c1 | 7.64 | 0.03 |  |  | Stability (Plasma [18]): 12 h; Stability (Plasma [19]): 12 h; Stability (Plasma [20]): 12 h; Activity (Mus musculus [16]): -76%
O=C(O)C[C@H]1CC[C@H](c2ccc(-c3ccc4nc(Nc5ccccc5)ncc4c3)cc2)CC1 | < 5.00 |  |  |  | 
CN1CCN(C(=O)Nc2ccccc2)c2ccc(-c3ccc([C@H]4CC[C@H](CC(=O)O)CC4)cc3)cc2C1 | < 5.00 |  | < 5.00 |  | 
Cc1cc(C(=O)Nc2ccccc2)c2ccc(-c3ccc(OCC(C)(C)C(=O)O)nc3)cc2n1 | 7.16 | 34 |  |  | pIC50 [15]: 5.81; Activity (Mus musculus [16]): -91%

More lines, main results first:

pIC50 [1] | AUC [10] [µM·h] | pIC50 [12] | Structure (SMILES) | Activity (Mus musculus [3]) [%] | other results
6.55 | 1.3 |  | O=C(O)C[C@H]1CC[C@H](c2ccc(-c3ccc4c(C(=O)Nc5ccccc5)c[nH]c4c3)cc2)CC1 | 23 | 
 |  | 7.43 | O=C(O)C[C@H]1CC[C@H](c2ccc(-c3ccc4c(ccn4C(=O)Nc4ccccc4)c3)cc2)CC1 | -45 | pIC50 [14]: < 4.30; pIC50 [15]: 5.52; metabolised at 12 h [9]: 40%
8.10 |  |  | O=C(O)C[C@H]1CC[C@H](c2ccc(-c3ccc4c(C(=O)Nc5ccccc5)cccc4c3)cc2)CC1 | 0 | solubility [17]: 10 µM (≈ 4.64 µg/mL)
7.64 | 5 | 7.39 | O=C(O)C[C@H]1CC[C@H](c2ccc(-c3ccc4c(C(=O)Nc5ccccc5)ccnc4c3)cc2)CC1 | -85 | Papp [4]: 54.2 ×10⁻⁶ cm/s; solubility [8]: 50 µM (≈ 23.2 µg/mL); pIC50 [21]: 5.38
5.96 |  |  | O=C(O)C[C@H]1CC[C@H](c2ccc(-c3ccc4cc(C(=O)Nc5ccccc5)[nH]c4c3)cc2)CC1 |  | 
< 5.30 |  |  | O=C(O)C[C@H]1CC[C@H](c2ccc(-c3ccc4nc(C(=O)Nc5ccccc5)[nH]c4c3)cc2)CC1 |  | 
